One block for each compound: values may come before it.
How the values were obtained:
Thymidylate synthase [1] = molecular target: T1, Thymidylate synthase (Homo sapiens, UniProt P04818); experiment: The rate constant in Acetonitrile and buffered aqueous acetonitrile solution, at 30 degrees Celsius and pH 8.1
Target sequence in this assay (P04818 2-313 limits assumed): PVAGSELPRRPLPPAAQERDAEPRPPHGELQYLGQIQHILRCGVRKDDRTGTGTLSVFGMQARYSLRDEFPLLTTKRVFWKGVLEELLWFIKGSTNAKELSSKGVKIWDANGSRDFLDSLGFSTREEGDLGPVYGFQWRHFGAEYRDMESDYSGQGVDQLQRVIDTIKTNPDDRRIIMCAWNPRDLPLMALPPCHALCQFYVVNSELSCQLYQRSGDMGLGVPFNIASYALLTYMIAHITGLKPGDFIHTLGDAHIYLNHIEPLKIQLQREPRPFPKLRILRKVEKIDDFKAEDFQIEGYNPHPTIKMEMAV

Thymidylate synthase [2] = molecular target: T1, Thymidylate synthase; experiment: The rate constant in Acetonitrile and buffered aqueous acetonitrile solution, at 30 degrees C and pH 6.8
Target sequence in this assay (P04818 2-313 limits assumed): as above

Thymidylate synthase [3] = molecular target: T1, Thymidylate synthase; experiment: The rate constant in 75% aqueous Acetonotrileas methyl mercaptoacetate as reagent
Target sequence in this assay (P04818 2-313 limits assumed): as above

Thymidylate synthase [4] = molecular target: T1, Thymidylate synthase; experiment: The rate constant in 75% aqueous Acetonitrile […] as reagent
Target sequence in this assay (P04818 2-313 limits assumed): as above

Thymidylate synthase [5] = molecular target: T1, Thymidylate synthase; experiment: The rate constant in Acetonitrile and buffered aqueous acetonitrile solution, at 25 degrees Celsius and pH 7.4
Target sequence in this assay (P04818 2-313 limits assumed): as above

Thymidylate synthase [6] = molecular target: T1, Thymidylate synthase; experiment: Binding affinity against thymidylate synthase
Procedure, shortened: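 Thymidylate synthase was inactivated at pH 6.8 and 30 °C, and time-dependent loss of activity was followed. Observed inactivation rate constants, including runs with substrate present (substrate protection), were fitted to 1/kobsd = [Ki[S]/(Km[I]) + Ki/kinact](1/[I]) + 1/kinact to give Ki and kinact. The second-order constant was taken as kinact/Ki.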
Target sequence in this assay (P04818 whole entry): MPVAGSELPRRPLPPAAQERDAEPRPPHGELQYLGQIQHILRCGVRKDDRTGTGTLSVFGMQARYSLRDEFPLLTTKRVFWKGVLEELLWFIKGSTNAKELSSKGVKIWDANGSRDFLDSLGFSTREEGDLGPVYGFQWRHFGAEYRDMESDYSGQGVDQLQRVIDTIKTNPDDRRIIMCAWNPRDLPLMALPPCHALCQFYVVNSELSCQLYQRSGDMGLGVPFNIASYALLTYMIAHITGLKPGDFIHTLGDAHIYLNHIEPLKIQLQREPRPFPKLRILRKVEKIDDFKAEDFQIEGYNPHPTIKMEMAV

Thymidylate synthase [7] = molecular target: T1, Thymidylate synthase
Target sequence in this assay (P04818 2-313 limits assumed): as the sequence (P04818 2-313 limits assumed) above

Thymidylate synthase [8] = molecular target: T1, Thymidylate synthase; experiment: The rate constant in 70% ethanol
Thymidylate synthase [9] = molecular target: T1, Thymidylate synthase; experiment: The observed rate constant with methyl mercaptoacetate in Acetonitrile and buffered aqueous acetonitrile solution at 1.6 x 10e-4 M concentration of 0.0036 M
Procedure, shortened: (§1)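 Quinone nucleoside reacted with excess methyl mercaptoacetate in deoxygenated acetonitrile at […]. Water content was varied by adding known amounts of water to acetonitrile dried over 3-Å sieves. Initial quinone was 7.4×10^-5 to 1.6×10^-4 M, and thiol was varied. Pseudo-first-order kobsd was measured, and k2 came from log kobsd = log k2 + n log[thiol].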

Thymidylate synthase [10] = molecular target: T1, Thymidylate synthase; experiment: The observed rate constant with methyl mercaptoacetate in Acetonitrile and buffered aqueous acetonitrile solution at 9.7 x 10e-5 M concentration of 0.0048 M; procedure, shortened: as §1
Thymidylate synthase [11] = molecular target: T1, Thymidylate synthase; experiment: The observed rate constant with methyl mercaptoacetate in Acetonitrile and buffered aqueous acetonitrile solution at 9.7 x 10e-5 M concentration of 0.00096 M; procedure, shortened: as §1
Thymidylate synthase [12] = molecular target: T1, Thymidylate synthase; experiment: The observed rate constant with methyl mercaptoacetate in Acetonitrile and buffered aqueous acetonitrile solution at 1.6 x 10e-4 M concentration of 0.0015 M; procedure, shortened: as §1
Thymidylate synthase [13] = molecular target: T1, Thymidylate synthase; experiment: The observed rate constant with methyl mercaptoacetate in Acetonitrile and buffered aqueous acetonitrile solution at 7.4 x 10e-5 M concentration of 0.00098 M; procedure, shortened: as §1
Thymidylate synthase [14] = molecular target: T1, Thymidylate synthase; experiment: The observed rate constant with methyl mercaptoacetate in Acetonitrile and buffered aqueous acetonitrile solution at 9.7 x 10e-5 M concentration of 0.0096 M; procedure, shortened: as §1
Thymidylate synthase [15] = molecular target: T1, Thymidylate synthase; experiment: The rate constant with methyl mercaptoacetate in Acetonitrile and buffered aqueous acetonitrile solution at concentration of 0.00096 M; procedure, shortened: as §1
Thymidylate synthase [16] = molecular target: T1, Thymidylate synthase; experiment: The observed rate constant with methyl mercaptoacetate in Acetonitrile and buffered aqueous acetonitrile solution at 1.4 x 10e-4 M concentration of 0.0020; procedure, shortened: as §1
Thymidylate synthase [17] = molecular target: T1, Thymidylate synthase; experiment: The rate constant with methyl mercaptoacetate in Acetonitrile and buffered aqueous acetonitrile solution at concentration of 0.0077 M; procedure, shortened: as §1
Thymidylate synthase [18] = molecular target: T1, Thymidylate synthase; experiment: The rate constant with methyl mercaptoacetate in Acetonitrile and buffered aqueous acetonitrile solution at concentration of 0.012 M; procedure, shortened: as §1
Thymidylate synthase [19] = molecular target: T1, Thymidylate synthase; experiment: The observed rate constant with methyl mercaptoacetate in Acetonitrile and buffered aqueous acetonitrile solution at 1.6 x 10e-4 M concentration of 0.0026 M; procedure, shortened: as §1
Thymidylate synthase [20] = molecular target: T1, Thymidylate synthase; experiment: The observed rate constant with methyl mercaptoacetate in Acetonitrile and buffered aqueous acetonitrile solution at 7.4 x 10e-5 M concentration of 0.0039 M; procedure, shortened: as §1
Thymidylate synthase [21] = molecular target: T1, Thymidylate synthase; experiment: The observed rate constant with methyl mercaptoacetate in Acetonitrile and buffered aqueous acetonitrile solution at 1.4 x 10e-4 M concentration of 0.0077; procedure, shortened: as §1
Thymidylate synthase [22] = molecular target: T1, Thymidylate synthase; experiment: The observed rate constant with methyl mercaptoacetate in Acetonitrile and buffered aqueous acetonitrile solution at 7.4 x 10e-5 M concentration of 0.0019 M; procedure, shortened: as §1
Thymidylate synthase [23] = molecular target: T1, Thymidylate synthase; experiment: The observed rate constant with methyl mercaptoacetate in Acetonitrile and buffered aqueous acetonitrile solution at 1.4 x 10e-4 M concentration of 0.0039; procedure, shortened: as §1
Thymidylate synthase [24] = molecular target: T1, Thymidylate synthase; experiment: The observed rate constant with methyl mercaptoacetate in Acetonitrile and buffered aqueous acetonitrile solution at 1.6 x 10e-4 M concentration of 0.0061 M; procedure, shortened: as §1
Thymidylate synthase [25] = molecular target: T1, Thymidylate synthase; experiment: The observed rate constant with methyl mercaptoacetate in Acetonitrile and buffered aqueous acetonitrile solution at 9.7 x 10e-5 M concentration of 0.0029 M; procedure, shortened: as §1
Thymidylate synthase [26] = molecular target: T1, Thymidylate synthase; experiment: The rate constant with methyl mercaptoacetate in Acetonitrile and buffered aqueous acetonitrile solution at concentration of 0.0039 M; procedure, shortened: as §1
Thymidylate synthase [27] = molecular target: T1, Thymidylate synthase; experiment: The observed rate constant with methyl mercaptoacetate in Acetonitrile and buffered aqueous acetonitrile solution at 1.6 x 10e-4 M concentration of 0.012 M; procedure, shortened: as §1

SMILES: C=CC(=O)OC
k2 (Thymidylate synthase [1]): 0.11 M⁻¹ s⁻¹

SMILES: O=C1C=CC(=O)C(c2cn([C@H]3C[C@H](O)[C@@H](CO)O3)c(=O)[nH]c2=O)=C1
k2 (Thymidylate synthase [3]): > 1000 M⁻¹ s⁻¹
k2 (Thymidylate synthase [4]): 5 M⁻¹ s⁻¹

SMILES: CC1C=CC(=O)O1 (centres undefined)
k2 (Thymidylate synthase [5]): 0.037 M⁻¹ s⁻¹

SMILES: CC1=CC(=O)c2ccccc2C1=O
k2 (Thymidylate synthase [8]): 0.14 M⁻¹ s⁻¹

Results, then the compound that gave them:

k2 (Thymidylate synthase [2]): 2600 M⁻¹ s⁻¹
SMILES: O=C1C=CC(=O)C(c2ccccc2)=C1

k2 (Thymidylate synthase [2]): 32000 M⁻¹ s⁻¹
Ki (Thymidylate synthase [6]): 2 µM
k cat (Thymidylate synthase [7]): 0.065 s⁻¹
SMILES: O=C1C=CC(=O)C(c2cn([C@H]3C[C@H](O)[C@@H](COP(=O)(O)O)O3)c(=O)[nH]c2=O)=C1

k2 (Thymidylate synthase [2]): > 760000 M⁻¹ s⁻¹
SMILES: O=c1ccn([C@H]2C[C@H](O)[C@@H](COP(=O)(O)O)O2)c(=O)[nH]1

k obs (Thymidylate synthase [9]): 0.00518 s⁻¹
k obs (Thymidylate synthase [10]): 0.0025 s⁻¹
k obs (Thymidylate synthase [11]): 0.000434 s⁻¹
k obs (Thymidylate synthase [12]): 0.00184 s⁻¹
k obs (Thymidylate synthase [13]): 0.00384 s⁻¹
k obs (Thymidylate synthase [14]): 0.00501 s⁻¹
k2 (Thymidylate synthase [15]): 0.53 M⁻¹ s⁻¹
k obs (Thymidylate synthase [16]): 0.00434 s⁻¹
k2 (Thymidylate synthase [17]): 2.3 M⁻¹ s⁻¹
k2 (Thymidylate synthase [18]): 1.7 M⁻¹ s⁻¹
k obs (Thymidylate synthase [19]): 0.00334 s⁻¹
k obs (Thymidylate synthase [20]): 0.0184 s⁻¹
k obs (Thymidylate synthase [21]): 0.0167 s⁻¹
k obs (Thymidylate synthase [22]): 0.00919 s⁻¹
k obs (Thymidylate synthase [23]): 0.00969 s⁻¹
k obs (Thymidylate synthase [24]): 0.00952 s⁻¹
k obs (Thymidylate synthase [25]): 0.00154 s⁻¹
k2 (Thymidylate synthase [26]): 4.7 M⁻¹ s⁻¹
k obs (Thymidylate synthase [27]): 0.0197 s⁻¹
SMILES: CC(=O)OC[C@H]1O[C@@H](n2cc(C3=CC(=O)C=CC3=O)c(=O)[nH]c2=O)C[C@@H]1OC(C)=O

Source: ChEMBL document CHEMBL1123535, “Thiol addition to quinones: model reactions for the inactivation of thymidylate synthase by 5-p-benzoquinonyl-2'-deoxyuridine 5'-phosphate” (J Med Chem, 1986)
